From article PMC5123777 (Biochemistry, 2015)

B1: OXA-48 class D β-lactamase (enzyme)
chain: KEWQENKSWNAHFTEHKSQGVVVLWNENKQQGFTNNLKRANQAFLPASTFKIPNSLIALDLGVVKDEHQVFKWDGQTRDIATWNRDHNLITAMKYSVVPVYQEFARQIGEARMSKMLHAFDYGNEDISGNVDSFWLDGGIRISATEQISFLRKLYHNKLHVSERSQRIVKQAMLTEANGDYIIRAKTGYSTRIEPKIGWWVGWVELDDNVWFFAMNMDMPTSDGLGLRQAITKEVLKQEKIIP

Columns and labels:
[1] = target: OXA-163 (Klebsiella pneumoniae, UniProt Q6XEC0, DEL214-217/S212D); assay: Steady-state enzyme kinetics of substrate hydrolysis by OXA-163; format: biochemical, Klebsiella pneumoniae and Enterobacter cloacae; conditions: for Km / kcat: 30°C, 50 mM sodium phosphate pH 7.2, 15 mM sodium bicarbonate
Method in brief: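 OXA-163 was purified from induced culture supernatant (0.4 mM IPTG, 23°C, 20 h) by zinc-chelate chromatography and size exclusion, and quantified at A280. Hydrolysis was followed by UV at 260 nm (ceftazidime, cefotaxime), 262 nm (cephalothin), 298 nm (meropenem), or 299 nm (imipenem, doripenem, […]). Data were fitted to Michaelis–Menten; where Vmax was unreachable, kcat/Km came from a first-order fit.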

[2] = target: OXA-48 (Klebsiella pneumoniae, UniProt Q6XEC0); assay: Steady-state enzyme kinetics of substrate hydrolysis by OXA-48; format: biochemical; conditions: for OXA-48 kcat/Km value smaller compared to imipenem: relative to imipenem kcat/Km
[3] = tested on: class D β-lactamases (DBLs); conditions: in vitro; cited from earlier work
[4] = target: OXA-163 class D β-lactamase (Klebsiella pneumoniae and Enterobacter cloacae); assay: SEC
[5] = target: OXA-163 class D β-lactamase (Klebsiella pneumoniae and Enterobacter cloacae); assay: crystal structure
[6] = target: OXA-163 class D β-lactamase (Klebsiella pneumoniae and Enterobacter cloacae); assay: crystal structure; remark: listed apart in the source
[7] = target: the molecule itself; assay: SEC

Molecule | Km ([1]; OXA-163) | kcat ([1]; OXA-163) | further results
CO/N=C(\C(=O)N[C@@H]1C(=O)N2C(C(=O)O)=C(COC(C)=O)CS[C@H]12)c1csc(N)n1 [Cefotaxime, cefotaxime] | 36 ± 11 µM | 14 ± 1 s⁻¹ | 
CC(C)(O/N=C(\C(=O)N[C@@H]1C(=O)N2C(C(=O)[O-])=C(C[n+]3ccccc3)CS[C@H]12)c1csc(N)n1)C(=O)O [Ceftazidime, ceftazidime] | > 1000 µM |  | hydrolysis by OXA-48 (steady-state kinetics analysis) [2]: does not hydrolyze; hydrolysis by OXA-163 ([1]; OXA-163): does hydrolyze
CC(=O)OCC1=C(C(=O)O)N2C(=O)[C@@H](NC(=O)Cc3cccs3)[C@H]2SC1 [Cephalothin, cephalothin] | 3.4 ± 0.4 µM | 1.7 ± 0.1 s⁻¹ | 
C[C@@H](O)[C@H]1C(=O)N2C(C(=O)O)=C(S[C@@H]3CN[C@H](CNS(N)(=O)=O)C3)[C@H](C)[C@H]12 [Doripenem, doripenem] | 5 ± 0.4 µM | 0.018 ± 0.001 s⁻¹ | OXA-48 kcat/Km value smaller compared to imipenem [2]: 56 fold
C[C@@H](O)[C@H]1C(=O)N2C(C(=O)O)=C(SCCN=CN)C[C@H]12 [Imipenem, imipenem] | 3.6 ± 1 µM | 0.004 ± 0.001 s⁻¹ | drop in the catalytic efficiency of OXA-163 in comparison to OXA-48 ([1]; kcat/Km OXA-48 versus OXA-163): 820 fold
C[C@@H](O)[C@H]1C(=O)N2C(C(=O)O)=C(S[C@@H]3CN[C@H](C(=O)N(C)C)C3)[C@H](C)[C@H]12 [Meropenem, meropenem] | 5.3 ± 0.5 µM | 0.021 ± 0.001 s⁻¹ | OXA-48 kcat/Km value smaller compared to imipenem [2]: 53 fold
[Cl-].[Na+] [NaCl, sodium chloride] |  |  | sodium chloride concentration at which most DBLs are fully inhibited [3]: 100 mM
O=C(Cc1cccs1)N[C@@H]1C(=O)N2C(C(=O)O)=C(/C=C/c3ccc([N+](=O)[O-])cc3[N+](=O)[O-])CS[C@H]12 [Nitrocefin, nitrocefin] | 19 ± 8 µM | 34 ± 2 s⁻¹ | 
OXA-163 class D β-lactamase (enzyme) |  |  | stoichiometry N [4]: 2; stoichiometry N [5]: 2; stoichiometry N [6]: 2
B1 |  |  | stoichiometry N [7]: 2
